Measured values taken from ChEMBL document CHEMBL3758131, “Towards new 5-HT7 antagonists among arylsulfonamide derivatives of (aryloxy)ethyl-alkyl amines: Multiobjective based design, synthesis, and antidepressant and anxiolytic properties” (Eur J Med Chem, 2016).

Key:
[1] = biological target: T1, 5-hydroxytryptamine receptor 1A (Homo sapiens, UniProt P08908); assay: Displacement of [3H]-8-OH-DPAT from human 5-HT1A receptor expressed in HEK293 cells after 1 hr; assay type: cell-based
T1 sequence (P08908 whole entry): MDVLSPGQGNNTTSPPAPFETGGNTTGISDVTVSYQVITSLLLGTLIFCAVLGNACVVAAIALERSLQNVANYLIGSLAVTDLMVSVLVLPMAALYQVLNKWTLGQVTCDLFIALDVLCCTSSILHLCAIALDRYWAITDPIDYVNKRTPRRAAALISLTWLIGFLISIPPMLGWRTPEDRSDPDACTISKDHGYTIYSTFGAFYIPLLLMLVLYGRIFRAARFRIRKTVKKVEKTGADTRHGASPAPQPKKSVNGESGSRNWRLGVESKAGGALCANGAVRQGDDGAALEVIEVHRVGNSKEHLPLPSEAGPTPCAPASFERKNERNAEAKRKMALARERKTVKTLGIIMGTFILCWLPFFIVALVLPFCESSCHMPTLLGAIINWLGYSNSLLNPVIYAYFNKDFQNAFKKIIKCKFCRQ
In short: (§1)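 Competition binding on membranes from HEK293 cells stably expressing human 5-HT7b or 5-HT1A. Incubation 1 h, at 37 °C for 5-HT7b and at room temperature for 5-HT1A. Non-specific binding defined with 10 µM 5-HT.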

[2] = species: Homo sapiens; assay: Selectivity index ratio of Ki for human 5-HT1A receptor to Ki for human 5-HT7B
[3] = biological target: T2, 5-hydroxytryptamine receptor 7 (Homo sapiens, UniProt P34969); assay: Displacement of [3H]-5-CT from human 5-HT7B receptor expressed in HEK293 cells after 1 hr; assay type: cell-based; in short: as §1
[4] = biological target: T2, 5-hydroxytryptamine receptor 7; assay: Antagonist activity at human 5-HT7B receptor expressed in […] cells assessed as inhibition of 5-CT induced cAMP production at 10^-6 M after 30 mins by TR-FRET assay; assay type: functional, cell-based
[5] = biological target: 5-hydroxytryptamine receptor 2A (Homo sapiens, UniProt P28223); assay: Displacement of [3H]-Ketanserin from human 5-HT2A receptor expressed in HEK293 cells after 1 hr; assay type: cell-based
[6] = biological target: T2, 5-hydroxytryptamine receptor 7; assay: Antagonist activity at human 5-HT7B receptor expressed in CHO cells assessed as inhibition of 5-CT induced cAMP production at 10^-7 M after 30 mins by TR-FRET assay; assay type: functional, cell-based
[7] = tested on: Mus musculus; assay: Toxicity in ip dosed C57BL/6J mouse assessed as effect on spontaneous locomotory activity at MED measured over 1 min 15 secs; assay type: organism-based; details: in vivo
[8] = tested on: Mus musculus; assay: Toxicity in ip dosed C57BL/6J mouse assessed as effect on spontaneous locomotory activity at MED measured over 6 mins; assay type: organism-based; details: in vivo, 0.1 h
In short: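 Mice habituated 30 min in individual cages, then ambulation counted over a period matching each behavioural test: 6 min for the tail suspension test and 1 min 15 s for the four-plate test. Compounds given ip at the active doses.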

T2 sequence (P34969 whole entry): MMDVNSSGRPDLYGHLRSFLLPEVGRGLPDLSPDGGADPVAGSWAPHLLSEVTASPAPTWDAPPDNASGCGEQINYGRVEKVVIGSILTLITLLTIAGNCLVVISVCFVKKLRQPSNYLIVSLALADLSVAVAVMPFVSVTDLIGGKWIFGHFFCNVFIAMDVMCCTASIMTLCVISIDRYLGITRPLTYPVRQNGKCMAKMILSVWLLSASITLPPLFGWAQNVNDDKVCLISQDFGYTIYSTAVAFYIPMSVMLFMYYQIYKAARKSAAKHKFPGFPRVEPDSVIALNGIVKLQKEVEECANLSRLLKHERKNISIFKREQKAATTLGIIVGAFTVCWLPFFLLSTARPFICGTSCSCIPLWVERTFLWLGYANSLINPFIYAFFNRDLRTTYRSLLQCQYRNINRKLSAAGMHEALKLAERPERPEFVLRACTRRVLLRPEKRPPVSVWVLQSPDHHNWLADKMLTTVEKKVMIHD
Sequence of 5-hydroxytryptamine receptor 2A (P28223 whole entry): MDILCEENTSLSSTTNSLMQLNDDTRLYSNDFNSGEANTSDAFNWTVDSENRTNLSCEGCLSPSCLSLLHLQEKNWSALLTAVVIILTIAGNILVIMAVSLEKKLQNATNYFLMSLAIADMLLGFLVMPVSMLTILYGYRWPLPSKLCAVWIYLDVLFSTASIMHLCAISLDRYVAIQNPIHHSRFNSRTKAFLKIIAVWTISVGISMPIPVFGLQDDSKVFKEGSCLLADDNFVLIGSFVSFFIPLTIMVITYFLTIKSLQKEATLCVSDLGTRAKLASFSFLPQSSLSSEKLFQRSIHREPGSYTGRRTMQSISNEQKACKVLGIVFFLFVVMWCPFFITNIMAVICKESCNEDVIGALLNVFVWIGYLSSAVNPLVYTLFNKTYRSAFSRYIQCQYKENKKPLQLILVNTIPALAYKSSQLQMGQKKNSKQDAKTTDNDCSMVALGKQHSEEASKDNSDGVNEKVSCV

Row | SMILES | Ki [1] | Ratio Ki [2] | Ki [3] | other results
1 | CC(C)c1ccccc1OCCN1CCC(NC(=O)Nc2cccc(Cl)c2)CC1 | 591 nM | 2 | 264 nM | 
2 | CC(C)c1ccccc1OCCN1CCC(NS(=O)(=O)c2cccc(F)c2)CC1 |  |  |  | inhibition [4]: 99%; Ki [5]: 178 nM; inhibition [6]: 70%
3 | CC(C)c1cccc(OCCN2C3CCC2CC(NS(=O)(=O)c2cnn(C)c2)C3)c1 (stereo not given) | 431 nM | 6 | 70 nM | 
4 | CC(C)c1ccccc1OCCN1CCC(NC(=O)c2ccc(F)cc2)CC1 | 199 nM | 1 | 285 nM | 
5 | O=S(=O)(NC1CCN(CCOc2ccccc2)CC1)c1ccc(F)cc1 | 1760 nM |  | 855 nM | 
6 | O=S(=O)(NC1CC2CCC(C1)N2CCOc1cccc(-c2ccccc2)c1)c1ccc(F)c(F)c1 (stereo not given) | 74 nM | 4 | 20 nM | 
7 | O=C(NC1CCN(CCOc2ccccc2-c2ccccc2)CC1)c1cccc(Cl)c1 | 148 nM | 1 | 197 nM | 
8 | Nc1ccc(S(=O)(=O)NC2CCN(CCOc3ccccc3-c3ccccc3)CC2)cc1 | 407 nM | 16 | 26 nM | 
9 | CC(C)c1ccccc1OCCN1CCC(NC(=O)Nc2ccc(F)cc2)CC1 | 190 nM | 1 | 201 nM | 
10 | O=S(=O)(NC1CC2CCC(C1)N2CCOc1cccc(-c2ccccc2)c1)c1ccc(F)cc1 (stereo not given) | 170 nM | 12 | 14 nM | 
11 | Cc1ccccc1OCCN1CCC(NS(=O)(=O)c2ccc(F)cc2)CC1 | 745 nM |  | 163 nM | 
12 | CC(C)c1ccccc1OCCN1CC(NS(=O)(=O)c2ccc(F)cc2)C1 | 45 nM | 6 | 7 nM | 
13 | CC(C)c1ccccc1OCCN1CC(NS(=O)(=O)c2cccc(F)c2)C1 | 28 nM |  |  | 
14 | CC(C)c1cccc(OCCN2C3CCC2CC(NS(=O)(=O)c2ccc(F)c(F)c2)C3)c1 (stereo not given) | 99 nM | 11 | 9 nM | 
15 | CC(C)c1cccc(OCCN2C3CCC2CC(NS(=O)(=O)c2cc(F)ccc2F)C3)c1 (stereo not given) | 51 nM | 13 | 4 nM | 
16 | CC(C)c1cccc(C(C)C)c1OCCN1CCC(NS(=O)(=O)c2ccc(F)cc2)CC1 | 6150 nM |  | 1920 nM | 
17 | CC(C)c1ccccc1OCCN1CC2CC1CN2S(=O)(=O)c1cccc(Cl)c1 (stereo not given) | 393 nM | 2 | 168 nM | 
18 | CC(C)c1cccc(OCCN2C3CCC2CC(NS(=O)(=O)c2cccc(Cl)c2)C3)c1 (stereo not given) | 206 nM | 52 | 4 nM | 

Row | SMILES | Ki [1] | Ratio Ki [2] | Ki [3] | other results
19 | O=S(=O)(NC1CN(CCOc2ccccc2-c2ccccc2)C1)c1cccc(Cl)c1 | 23 nM | 1 | 20 nM | 
20 | O=S(=O)(c1cccc(Cl)c1)N1CC2CC1CN2CCOc1ccccc1-c1ccccc1 (stereo not given) | 2670 nM | 8 | 319 nM | 
21 | O=S(=O)(NC1CC2CCC(C1)N2CCOc1cccc(-c2ccccc2)c1)c1cccc(F)c1 (stereo not given) | 123 nM | 10 | 12 nM | 
22 | CC(C)c1ccccc1OCCN1CCC(NS(=O)(=O)c2ccc(N)cc2)CC1 | 502 nM | 13 | 39 nM | 
23 | O=S(=O)(c1ccc(F)cc1)N1CC2CC1CN2CCOc1ccccc1-c1ccccc1 (stereo not given) | 1070 nM | 4 | 292 nM | 
24 | O=S(=O)(NC1CCN(CCOc2ccccc2-c2ccccc2)CC1)c1cccnc1 | 536 nM | 10 | 53 nM | 
25 | CC(C)c1ccccc1OCCN1CCC(NS(=O)(=O)c2cccnc2)CC1 | 371 nM | 5 | 72 nM | 
26 | COc1ccccc1OCCN1CCC(NS(=O)(=O)c2ccc(F)cc2)CC1 | 463 nM |  | 344 nM | 
27 | CC(C)Oc1ccccc1OCCN1CCC(NS(=O)(=O)c2ccc(F)cc2)CC1 | 197 nM |  | 27 nM | 
28 | CC(C)(C)c1ccccc1OCCN1CCC(NS(=O)(=O)c2ccc(F)cc2)CC1 | 4570 nM | 85 | 54 nM | 
29 | Cn1cc(S(=O)(=O)NC2CN(CCOc3ccccc3-c3ccccc3)C2)cn1 | 46 nM | 1 | 40 nM | 
30 | O=S(=O)(NC1CCN(CCOc2ccccc2C2CCCC2)CC1)c1ccc(F)cc1 | 373 nM | 23 | 16 nM | 
31 | CC(C)(C)c1ccccc1OCCN1CCC(NS(=O)(=O)c2cccc(Cl)c2)CC1 | 1850 nM | 25 | 74 nM | 
32 | O=S(=O)(NC1CCN(CCOc2ccccc2C2CCCC2)CC1)c1cccc(Cl)c1 | 556 nM | 33 | 17 nM | 
33 | O=C(Nc1cccc(Cl)c1)NC1CCN(CCOc2ccccc2-c2ccccc2)CC1 | 718 nM | 4 | 198 nM | 
34 | CN1C(=O)CN=C(c2ccccc2)c2cc(Cl)ccc21 [DIAZEPAM] |  |  |  | Activity [7]: Non-toxic; Activity [8]: Non-toxic
35 | Cn1cc(S(=O)(=O)NC2CCN(CCOc3ccccc3C(C)(C)C)CC2)cn1 | 5550 nM | 66 | 84 nM | 
36 | CC(C)c1ccccc1OCCN1CC2CC1CN2S(=O)(=O)c1ccc(F)cc1 (stereo not given) | 260 nM | 2 | 162 nM | 
